Calls of active or inactive are those of the source. The rule behind the calls is not given here.
Tests used:
[1] = Antiproliferative activity against human NGP cells assessed as reduction in cell viability incubated for 48 hrs; format: functional, cell-based
Summary of the method: (§1)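 Cells were grown in RPMI 1640 with 10% FCS and 2 mM L-glutamine. Seeding was 4500 cells/well for NGP, IMR-32 and N206, and 2100 cells/well for SK-N-AS, with adherence overnight. Compound was dispensed over a concentration range in triplicate. Confluence was imaged live for 48 h and normalised to the DMSO control. Absolute IC50 came from a four-parameter variable-slope fit (n = 4).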

[2] = biological target: T1, Protein cereblon/Aurora kinase A (Homo sapiens) (UniProt O14965+Q96SW2); experiment: PROTAC activity at AURKA/CRBN in human NGP cells assessed as AURKA degradation at 10 to 1000 nM measured for 24 hrs by Western blot analysis relative to control; format: cell-based; details: dose 10-1000 nM
T1 sequence (Q96SW2 whole entry, looked up, one chain of several): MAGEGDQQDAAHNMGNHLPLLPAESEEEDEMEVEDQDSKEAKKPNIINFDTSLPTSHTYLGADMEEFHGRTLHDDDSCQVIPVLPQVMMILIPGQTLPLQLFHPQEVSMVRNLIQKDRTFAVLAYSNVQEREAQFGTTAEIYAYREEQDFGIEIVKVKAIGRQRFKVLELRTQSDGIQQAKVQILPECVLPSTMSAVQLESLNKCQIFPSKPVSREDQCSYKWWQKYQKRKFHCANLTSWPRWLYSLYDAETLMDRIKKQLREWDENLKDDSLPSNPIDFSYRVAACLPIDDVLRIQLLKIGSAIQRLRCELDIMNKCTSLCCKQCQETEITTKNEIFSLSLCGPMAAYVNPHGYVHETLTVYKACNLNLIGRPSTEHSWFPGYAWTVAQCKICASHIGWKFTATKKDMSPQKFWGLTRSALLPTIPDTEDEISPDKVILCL
Summary of the method: (§2)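 NGP cells were seeded at about 2×10^6 per flask, adhered for 48 h, and were then treated for 24 h with DMSO matched. Lysis was in RIPA with protease/phosphatase inhibitors. AURKA was quantified by capillary Simple Western with peak areas normalised to vinculin. Fold change is relative to DMSO (mean ± SD, n = 3).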

[3] = biological target: T1, Protein cereblon/Aurora kinase A (Homo sapiens); experiment: PROTAC activity at AURKA/CRBN in human NGP cells assessed as AURKA degradation measured for 24 hrs by Western blot analysis; format: cell-based; details: dose 10-1000 nM
[4] = biological target: T1, Protein cereblon/Aurora kinase A (Homo sapiens); experiment: PROTAC activity at AURKA/CRBN in human NGP cells assessed as reduction in AURKA level at 100 nM measured for 24 hrs by Western blot analysis relative to control; format: cell-based; parameters: scale not given: the % may be the effect or the level left; summary of the method: as §2
[5] = biological target: T1, Protein cereblon/Aurora kinase A (Homo sapiens); experiment: PROTAC activity at AURKA/CRBN in human NGP cells assessed as reduction in AURKA level at 10 nM measured for 24 hrs by Western blot analysis relative to control; format: cell-based; parameters: scale not given: the % may be the effect or the level left; summary of the method: as §2
[6] = biological target: T1, Protein cereblon/Aurora kinase A (Homo sapiens); experiment: PROTAC activity at AURKA/CRBN in human NGP cells assessed as AURKA degradation at 1000 nM measured for 24 hrs by Western blot analysis relative to control; format: cell-based; summary of the method: as §2
[7] = biological target: T2, Aurora kinase A (Homo sapiens) (UniProt O14965); experiment: Induction of AURKA degradation (unknown origin) measured for 6 hrs relative to control
T2 sequence (whole entry): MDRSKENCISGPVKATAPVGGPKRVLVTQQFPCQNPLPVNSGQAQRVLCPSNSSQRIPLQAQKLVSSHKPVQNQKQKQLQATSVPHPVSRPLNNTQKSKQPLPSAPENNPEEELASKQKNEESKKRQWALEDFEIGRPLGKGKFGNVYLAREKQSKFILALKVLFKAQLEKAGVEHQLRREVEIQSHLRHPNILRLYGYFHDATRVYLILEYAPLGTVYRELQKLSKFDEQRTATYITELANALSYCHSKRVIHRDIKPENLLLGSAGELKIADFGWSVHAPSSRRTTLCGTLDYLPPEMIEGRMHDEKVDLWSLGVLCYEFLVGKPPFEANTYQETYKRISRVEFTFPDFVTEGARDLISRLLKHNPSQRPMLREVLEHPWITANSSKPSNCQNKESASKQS

Aurora kinase A = biological target: T3, Aurora kinase A (Homo sapiens, UniProt O14965); experiment: Induction of AURKA degradation (unknown origin) measured for 6 hrs
T3 sequence (O14965 whole entry): T2 sequence (whole entry)

[8] = biological target: T1, Protein cereblon/Aurora kinase A (Homo sapiens); experiment: PROTAC activity at AURKA/CRBN in human NGP cells assessed as AURKA degradation at 10 nM measured for 24 hrs by Western blot analysis relative to control; format: cell-based; summary of the method: as §2
[9] = biological target: T1, Protein cereblon/Aurora kinase A (Homo sapiens); experiment: PROTAC activity at AURKA/CRBN in human NGP cells assessed as AURKA degradation at 0.1 to 1000 nM measured for 24 hrs by Western blot analysis relative to control; format: cell-based; details: dose 0.1-1000 nM; summary of the method: as §2
[10] = Growth inhibition of patient derived NB139 Neuroblastoma organoid assessed as reduction in viability […] by CellTiter Glo 3D assay; format: functional, tissue-based; details: Homo sapiens
Summary of the method: (§3)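 Patient-derived organoids were dissociated to single cells with Accutase and seeded in NB organoid medium at 5000 (000GKX), 20000 (NB059), 5000 (NB067) or 3000 (NB139) cells/well. Compound was added after 24 h over a concentration range in triplicate, with DMSO matched. Incubation was 120 h at 37 °C and 5% CO2. Viability was read by CellTiter-Glo 3D, and absolute IC50 derived (n = 1).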

SK-N-AS [11] = experiment: Antiproliferative activity against human SK-N-AS cells assessed as reduction in cell viability incubated for 48 hrs; format: functional, cell-based; details: sk-n-as; summary of the method: as §1
[12] = biological target: T1, Protein cereblon/Aurora kinase A (Homo sapiens); experiment: PROTAC activity at AURKA/CRBN in human NGP cells assessed as AURKA degradation at 10 to 1000 nM measured for 24 hrs by immunoblotting analysis; format: cell-based; details: dose 10-1000 nM; summary of the method: as §2
SK-N-AS [13] = experiment: Antiproliferative activity against human SK-N-AS cells assessed as reduction in cell viability incubated for 48 hrs relative to control; format: functional
Summary of the method: (§4)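 Cells grown in RPMI 1640 with 10% fetal calf serum, 2 mM L-glutamine and penicillin/streptomycin at 37 °C, 5% CO2. Seeded at 4500 (IMR-32) or 2100 (SK-N-AS) cells/well in 384-well plates and left to adhere overnight. Concentration range dispensed in triplicate. Confluence tracked by IncuCyte live-cell imaging, and 48h values normalized to DMSO. Absolute IC50 taken from a four-parameter variable-slope fit (n = 4).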

Homo sapiens [14] = species: Homo sapiens; experiment: Growth inhibition of patient derived NB059 Neuroblastoma organoid assessed as reduction in viability incubated for […] by CellTiter Glo 3D assay relative to control; format: functional
[15] = Growth inhibition of patient derived NB067 Neuroblastoma organoid assessed as reduction in viability […] by CellTiter Glo 3D assay; format: functional, tissue-based; details: Homo sapiens; summary of the method: as §3
NGP = experiment: Antiproliferative activity against human NGP cells assessed as reduction in cell viability incubated for 48 hrs relative to control; format: functional
[16] = Growth inhibition of patient derived NB059 Neuroblastoma organoid assessed as reduction in viability incubated for 48 hrs by CellTiter Glo 3D assay; format: functional, tissue-based, Homo sapiens; details: in the assay text read “120 hrs” for “48 hrs”; summary of the method: as §3
[17] = Antiproliferative activity against human N206 cells assessed as reduction in cell viability incubated for 48 hrs; format: functional, cell-based; summary of the method: as §1
Homo sapiens [18] = species: Homo sapiens; experiment: Growth inhibition of patient derived 000GKX Neuroblastoma organoid assessed as reduction in viability incubated for […] by CellTiter Glo 3D assay relative to control; format: functional
Homo sapiens [19] = species: Homo sapiens; experiment: Growth inhibition of patient derived NB139 Neuroblastoma organoid assessed as reduction in viability incubated for […] by CellTiter Glo 3D assay relative to control; format: functional
IMR-32 [20] = experiment: Antiproliferative activity against human IMR-32 cells assessed as reduction in cell viability incubated for 48 hrs relative to control; format: functional; summary of the method: as §4
IMR-32 [21] = experiment: Antiproliferative activity against human IMR-32 cells assessed as reduction in cell viability incubated for 48 hrs; format: functional, cell-based; details: IMR-32, 48 h; summary of the method: as §1
Homo sapiens [22] = species: Homo sapiens; experiment: Growth inhibition of patient derived NB067 Neuroblastoma organoid assessed as reduction in viability incubated for […] by CellTiter Glo 3D assay relative to control; format: functional
[23] = Growth inhibition of patient derived 000GKX Neuroblastoma organoid assessed as reduction in viability […] by CellTiter Glo 3D assay; format: functional, tissue-based, Homo sapiens; details: Homo sapiens, Neuroblastoma organoid; read-out: IC50; summary of the method: as §3
N206 = experiment: Antiproliferative activity against human N206 cells assessed as reduction in cell viability incubated for 48 hrs relative to control; format: functional
[24] = biological target: T4, N-myc proto-oncogene protein (Homo sapiens) (UniProt P04198); experiment: Induction of MYCN degradation in human NGP cells at 500 nM measured upto 72 hrs by Western blot analysis; format: cell-based
T4 sequence (whole entry): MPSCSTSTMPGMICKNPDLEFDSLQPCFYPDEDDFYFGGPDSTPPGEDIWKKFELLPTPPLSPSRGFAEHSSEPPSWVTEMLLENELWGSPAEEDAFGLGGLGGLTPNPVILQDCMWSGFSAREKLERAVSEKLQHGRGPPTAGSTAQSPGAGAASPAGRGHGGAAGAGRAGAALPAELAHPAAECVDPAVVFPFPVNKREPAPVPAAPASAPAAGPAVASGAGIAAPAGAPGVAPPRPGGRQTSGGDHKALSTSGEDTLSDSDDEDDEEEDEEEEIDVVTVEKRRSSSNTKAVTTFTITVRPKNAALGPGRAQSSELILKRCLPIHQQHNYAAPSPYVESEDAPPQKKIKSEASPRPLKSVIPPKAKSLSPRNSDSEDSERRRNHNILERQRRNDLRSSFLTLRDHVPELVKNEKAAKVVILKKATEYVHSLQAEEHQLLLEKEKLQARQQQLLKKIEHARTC
Summary of the method: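 NGP cells were treated with 500 nM compound and harvested at 0, 1, 3, 6, 24, 48 and 72 h. RIPA lysates (35 µg) were run on 10% SDS-PAGE and blotted to nitrocellulose. AURKA and MYCN were probed with vinculin as loading control and quantified by densitometry. Values are percent remaining relative to the DMSO control at each timepoint (n = 3).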

[25] = biological target: T1, Protein cereblon/Aurora kinase A (Homo sapiens); experiment: PROTAC activity at AURKA/CRBN in human NGP cells assessed as downregulation of AURKA level at 10 to 1000 nM measured for 24 hrs by Western blot analysis; format: cell-based; details: dose 10-1000 nM; summary of the method: as §2

## O=C1CCC(N2C(=O)c3ccc(OCCOCCOCCNC(=O)[C@]4(Cc5cccc(Nc6nccs6)n5)CC[C@@H](Oc5cccc(Cl)c5F)CC4)cc3C2=O)C(=O)N1 (stereo partly drawn)
[1]
  IC50: 69.9 nM
[2]
  Emax: 85%

## O=C(COc1cccc2c1C(=O)N(C1CCC(=O)NC1=O)C2=O)NCCOCCOCCNC(=O)[C@]1(Cc2cccc(Nc3nccs3)n2)CC[C@@H](Oc2cccc(Cl)c2F)CC1 (stereo partly drawn)
[1]
  IC50: 83.3 nM
[3]
  Activity: Active

## O=C1CCC(N2C(=O)c3ccc(OCCOCCNC(=O)[C@]4(Cc5cccc(Nc6nccs6)n5)CC[C@@H](Oc5cccc(Cl)c5F)CC4)cc3C2=O)C(=O)N1 (stereo partly drawn)
[1]
  IC50: 63.3 nM
[4]
  Activity: 17%
[5]
  Activity: 45%
[6]
  Activity: Active

## O=C(COc1cccc2c1C(=O)N(C1CCC(=O)NC1=O)C2=O)NCCOCCOCCOCCNC(=O)[C@]1(Cc2cccc(Nc3nccs3)n2)CC[C@@H](Oc2cccc(Cl)c2F)CC1 (stereo partly drawn)
[1]
  IC50: 102 nM
[7]
  Emax: 82%
Aurora kinase A
  DC50: 3 nM

## O=C1CCC(N2C(=O)c3cccc(OCCOCCNC(=O)[C@]4(Cc5cccc(Nc6nccs6)n5)CC[C@@H](Oc5cccc(Cl)c5F)CC4)c3C2=O)C(=O)N1 (stereo partly drawn)
[1]
  IC50: 1310 nM
[3]
  Activity: inactive
[2]
  Activity: inactive

## O=C1CCC(N2C(=O)c3ccc(OCCOCCOCCOCCNC(=O)[C@]4(Cc5cccc(Nc6nccs6)n5)CC[C@@H](Oc5cccc(Cl)c5F)CC4)cc3C2=O)C(=O)N1 (stereo partly drawn)
[1]
  IC50: 40.1 nM
[2]
  Emax: 85%
[8]
  Emax: 85%

## COc1cc(Nc2ncc3c(n2)-c2ccc(Cl)cc2C(c2c(F)cccc2OC)=NC3)ccc1C(=O)NCCOCCOCCNC(=O)COc1cccc2c1C(=O)N(C1CCC(=O)NC1=O)C2=O (stereo not drawn)
[1]
  IC50: 877 nM
[9]
  Emax: 73%

## O=C(O)[C@]1(Cc2cccc(Nc3nccs3)n2)CC[C@@H](Oc2cccc(Cl)c2F)CC1 [MK-5108]
[10]
  IC50: 900 nM
SK-N-AS [11]
  IC50: Not Active
[12]
  Activity: inactive
[1]
  IC50: 362 nM
SK-N-AS [13]
  Emax: 58.5%
Homo sapiens [14]
  Emax: 75.9%
[15]
  IC50: 75.3 nM
NGP
  Emax: 32.9%
[16]
  IC50: Not Active
[17]
  IC50: Not Active
Homo sapiens [18]
  Emax: 59.5%
Homo sapiens [19]
  Emax: 44.1%
IMR-32 [20]
  Emax: 20.4%
IMR-32 [21]
  IC50: 199 nM
Homo sapiens [22]
  Emax: 14.2%
[23]
  IC50: 483 nM
N206
  Emax: 53.2%
[24]
  Activity: Active

## O=C1CCC(N2C(=O)c3ccc(OCCOCCOCCOCCOCCNC(=O)[C@]4(Cc5cccc(Nc6nccs6)n5)CC[C@@H](Oc5cccc(Cl)c5F)CC4)cc3C2=O)C(=O)N1 (stereo partly drawn)
[1]
  IC50: 34 nM
[2]
  Emax: 85%
[8]
  Emax: 85%

## CN1C(=O)CCC(N2C(=O)c3cccc(OCCOCCOCCOCCNC(=O)[C@]4(Cc5cccc(Nc6nccs6)n5)CC[C@@H](Oc5cccc(Cl)c5F)CC4)c3C2=O)C1=O (stereo partly drawn)
[1]
  IC50: 1100 nM
[25]
  Activity: inactive

## O=C1CCC(N2C(=O)c3cccc(OCCOCCOCCOCCOCCNC(=O)[C@]4(Cc5cccc(Nc6nccs6)n5)CC[C@@H](Oc5cccc(Cl)c5F)CC4)c3C2=O)C(=O)N1 (stereo partly drawn)
[1]
  IC50: 50.9 nM
[3]
  Activity: Active
[2]
  Emax: 85%

## O=C1CCC(N2C(=O)c3cccc(OCCOCCOCCNC(=O)[C@]4(Cc5cccc(Nc6nccs6)n5)CC[C@@H](Oc5cccc(Cl)c5F)CC4)c3C2=O)C(=O)N1 (stereo partly drawn)
[1]
  IC50: 80.8 nM
[3]
  Activity: Active
[2]
  Emax: 85%

From ChEMBL document CHEMBL5331087, “Targeted AURKA degradation: Towards new therapeutic agents for neuroblastoma” (Eur J Med Chem, 2023)
